Results on seven compounds are retold here after ChEMBL document CHEMBL1123507, “Antipicornavirus activity of substituted phenoxybenzenes and phenoxypyridines” (J Med Chem, 1986).

As usually defined, the inhibition is the percentage by which the read-out fell short of the control. The low end stands for a response near the control, the high end for a response far below the control. Broadly, the Inhibition is the percentage by which the read-out fell short of the control. Read a high Inhibition as a response far below the control.

The subject of data set [1] is Enterovirus. As to the kind of experiment: Ratio of the MIC50 of 6-(4-Nitro-phenoxy)-nicotinonitrile compared to compound obtained in the same test for Rhinovirus (RV)-1A. The class given is functional. A digest of the protocol:
(§1)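 Relative activity was calculated as the MIC50 of the positive control 5-cyano-2-(4-nitrophenoxy)pyridine divided by the MIC50 of the test compound. Both were measured in parallel in the same HeLa CPE test (48/72 h microscopic reading) against RV-1A, RV-2 or coxsackievirus A21.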

For data set [2], the system named is Coxsackievirus. As to the kind of experiment: Ratio of the MIC50 of 6-(4-Nitro-phenoxy)-nicotinonitrile compared to compound obtained in the same test for coxsackie A21. The class given is functional. A digest of the protocol:
as §1

Data set [3] relates to Enterovirus. As to the kind of experiment: Ratio of the MIC50 of 6-(4-Nitro-phenoxy)-nicotinonitrile compared to compound obtained in the same test for Rhinovirus (RV)-2. The class given is functional. Put shortly: as §1
The subject of data set [4] is Enterovirus. Briefly: Lowest concentration to reduce viral effect by 50% or more against Rhinovirus (RV)-1A. The class given is functional. A digest of the protocol: (§2)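 HeLa monolayers were seeded at (1.0-1.3) × 10^5 cells/well, grown 24 h at 36 °C in 5% CO2 to 60–75% cover, then refed with maintenance medium (1-2% heat-inactivated FCS) containing two-fold serial compound dilutions made from a 200 μg/mL stock in Me2SO/medium, with final Me2SO ≤0.1%. Cells were challenged with 10-100 TCID50 virus, and CPE was read microscopically at 48 and 72 h. MIC50 was the lowest concentration giving ≥50% CPE reduction versus virus control. Cytotoxicity was the lowest concentration causing cell death, a growth change or a morphology change in uninfected cultures.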

In data set [5] the test system is Coxsackievirus. As to the kind of experiment: Lowest concentration to reduce viral effect by 50% or more against coxsackie virus A21. In kind it is functional. A digest of the protocol:
as §2

The next data set concerns HeLa. Briefly: Cytotoxicity concentration in HeLa cells. The class given is cell-based. The note with it: human. Put shortly:
as §2

Data set [6] has as its system Enterovirus. As to the kind of experiment: Lowest concentration to reduce viral effect by 50% or more against Rhinovirus (RV)-2. The class given is functional. Put shortly:
as §2

In data set [7] the test system is Enterovirus. Briefly: Antiviral activity against rhinovirus RV-64. The class given is functional. Put shortly:
as §2

In data set [8] the test system is Enterovirus. As to the kind of experiment: Antiviral activity against rhinovirus RV-32. The class given is functional. Put shortly: as §2
Data set [9] has as its system Enterovirus. As to the kind of experiment: Antiviral activity against rhinovirus RV-5. The class given is functional. Put shortly:
as §2

For data set [10], the system named is Enterovirus. Briefly: Antiviral activity against rhinovirus RV-10. The class given is functional. A digest of the protocol: as §2
Data set [11] deals with Enterovirus. As to the kind of experiment: Antiviral activity against rhinovirus RV-Hanks. In kind it is functional. Put shortly:
as §2

For data set [12], the system named is Enterovirus. Briefly: Antiviral activity against rhinovirus RV-4. The class given is functional. A digest of the protocol: as §2
Data set [13] has as its system Enterovirus. As to the kind of experiment: Antiviral activity against rhinovirus RV-55. The class given is functional. Put shortly: as §2
For a further data set, the system named is Mengo virus. Briefly: Antiviral activity against mengo. The class given is functional. To be noted: Cardiovirus A. Put shortly: as §2
Data set [14] relates to Enterovirus. As to the kind of experiment: Antiviral activity against rhinovirus Polio 2. In kind it is functional. Put shortly:
(§3)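 HeLa monolayers (1.0-1.3×10^5 cells/well, grown 24 h at 36 °C to 60-75% cover) refed with maintenance E-MEM (1-2% heat-inactivated FCS) holding two-fold serial dilutions from a 200 μg/mL DMSO stock (final DMSO ≤0.1%). Challenged with 10-100 TCID50 virus, 36 °C, 5% CO2. CPE read microscopically at 48 and 72 h. MIC50 is the lowest concentration cutting CPE ≥50% vs virus control.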

The subject of data set [15] is Enterovirus. As to the kind of experiment: Compound was evaluated for inhibition of rhinovirus RV-Hanks at a dose of 50 ug/mL by < 50%. The class given is functional.
Data set [16] deals with Enterovirus. Briefly: Antiviral activity against rhinovirus RV-68. The class given is functional. A digest of the protocol: as §2
The test system of data set [17] is Enterovirus. Briefly: Antiviral activity against rhinovirus RV-14. In kind it is functional. A digest of the protocol:
as §2

For data set [18], the system named is Coxsackievirus. Briefly: Antiviral activity against coxsackie B4. The class given is functional. Put shortly: as §2
For data set [19], the system named is Enterovirus. As to the kind of experiment: Antiviral activity against rhinovirus RV-1B. The class given is functional. A digest of the protocol:
as §2

Data set [20] has as its system Enterovirus. Briefly: Compound was evaluated for inhibition of rhinovirus RV-Hanks 75%. In kind it is functional.
The subject of data set [21] is Enterovirus. As to the kind of experiment: Antiviral activity against rhinovirus RV-29. In kind it is functional. Put shortly:
as §2

For data set [22], the system named is Enterovirus. As to the kind of experiment: Antiviral activity against rhinovirus RV-9. In kind it is functional. Put shortly: as §2
The subject of data set [23] is Enterovirus. As to the kind of experiment: Antiviral activity against rhinovirus RV-44. In kind it is functional. Put shortly: as §2
The test system of data set [24] is Enterovirus. As to the kind of experiment: Antiviral activity against rhinovirus RV-74. The class given is functional. A digest of the protocol:
as §2

The test system of data set [25] is Enterovirus. Briefly: Antiviral activity against rhinovirus RV-39. In kind it is functional. A digest of the protocol: as §2
The subject of data set [26] is Enterovirus. Briefly: Antiviral activity against rhinovirus RV-49. In kind it is functional. Put shortly: as §2
In data set [27] the test system is Enterovirus. Briefly: Antiviral activity against rhinovirus RV-21. The class given is functional. A digest of the protocol: as §3
Data set [28] deals with Coxsackievirus. As to the kind of experiment: Antiviral activity against rhinovirus Coxsackie B3. The class given is functional. Put shortly:
as §2

For data set [29], the system named is Enterovirus. Briefly: Antiviral activity against rhinovirus RV-33. The class given is functional. A digest of the protocol: as §2
A further data set deals with Echovirus. Briefly: Antiviral activity against Echo 12. The class given is functional. A digest of the protocol: as §2
The subject of data set [30] is Enterovirus. As to the kind of experiment: Antiviral activity against rhinovirus RV-13. The class given is functional. A digest of the protocol:
as §2

Data set [31] has as its system Enterovirus. As to the kind of experiment: Antiviral activity against rhinovirus RV-8. In kind it is functional. A digest of the protocol:
as §2

In brackets after ≈: the same amount, converted by molar mass.

As for `N#Cc1ccc(Oc2ccc(Cl)cc2)nc1`, the Relative activity was 1.9 in the data set with Enterovirus [1], 0.48 with Coxsackievirus [2] and 2 with Enterovirus [3]. For the same compound, the MIC50 in the data set with Enterovirus [4], against Coxsackievirus [5] and in the data set with Enterovirus [6] was 54 µM (≈ 12.5 µg/mL) each time. Besides, the Toxicity in the data set on HeLa was above 433 µM.
Regarding `COc1cccc(Oc2ccc([N+](=O)[O-])cc2C#N)c1`, the figures for the Relative activity in the data set with Enterovirus [1], in the data set with Coxsackievirus [2] and in the data set with Enterovirus [3] were 1.1, 2.8 and 1.4, respectively. In addition, the MIC50 was found to be 23 µM (≈ 6.22 µg/mL) against Enterovirus [4], 4.6 µM (≈ 1.24 µg/mL) against Coxsackievirus [5] and 9.3 µM (≈ 2.51 µg/mL) in the data set with Enterovirus [6]. For the same compound, in the data set on HeLa, the Toxicity is above 185 µM.
For `CS(=O)(=O)c1ccc(Oc2ccc([N+](=O)[O-])cc2)cc1`, the values for the Relative activity in the data set with Enterovirus [1], in the data set with Coxsackievirus [2] and in the data set with Enterovirus [3] were 1.2, 6.1 and 2.4, respectively. Besides, the MIC50 was determined as 42.7 µM (≈ 12.5 µg/mL) in the data set on Enterovirus [4], 0.85 µM (≈ 0.249 µg/mL) against Coxsackievirus [5] and 21.3 µM (≈ 6.25 µg/mL) in the data set on Enterovirus [6]. For the same compound, in the data set with HeLa, the Toxicity was found to be 171 µM.
Regarding `N#Cc1cc([N+](=O)[O-])ccc1Oc1ccc(Cl)c(Cl)c1`, the MIC was 0.52 µM (≈ 0.161 µg/mL) with Enterovirus [7]; 0.97 µM (≈ 0.3 µg/mL) against Enterovirus [8]; 2 µM (≈ 0.618 µg/mL) against Enterovirus [9]; below 1 µM against Enterovirus [10]; 0.42 µM (≈ 0.13 µg/mL) in the data set on Enterovirus [11]; 0.97 µM (≈ 0.3 µg/mL) in the data set on Enterovirus [12]. The MIC is 0.81 µM (≈ 0.25 µg/mL) against Enterovirus [13]; above 1.6 µM with Mengo virus; 1.9 µM (≈ 0.587 µg/mL) against Enterovirus [14]; below 1.9 µM against Enterovirus [16]; 3.2 µM (≈ 0.989 µg/mL) with Enterovirus [17]; 4.9 µM (≈ 1.51 µg/mL) against Coxsackievirus [18]. The MIC in the data set with Enterovirus [19] is 0.81 µM (≈ 0.25 µg/mL); against Enterovirus [21], 0.81 µM (≈ 0.25 µg/mL); against Enterovirus [22] it was 0.42 µM (≈ 0.13 µg/mL); with Enterovirus [23] it was 0.81 µM (≈ 0.25 µg/mL); against Enterovirus [24], below 0.97 µM; with Enterovirus [25], 0.42 µM (≈ 0.13 µg/mL). Moreover, the MIC in the data set with Enterovirus [26] was found to be 0.81 µM (≈ 0.25 µg/mL); with Enterovirus [27] it was 1.9 µM (≈ 0.587 µg/mL); in the data set with Coxsackievirus [28], 4.9 µM (≈ 1.51 µg/mL); in the data set with Enterovirus [29] it was 0.81 µM (≈ 0.25 µg/mL); in the data set with Echovirus, 0.97 µM (≈ 0.3 µg/mL); in the data set on Enterovirus [30], 0.81 µM (≈ 0.25 µg/mL). The compound further gave an MIC against Enterovirus [31] of 0.52 µM (≈ 0.161 µg/mL). The inhibition at 50 µg/mL with Enterovirus [15] was determined as 0%. For the same compound, the Relative activity in the data set with Enterovirus [1] was 319; in the data set on Coxsackievirus [2] it was 99.6; in the data set on Enterovirus [3] it was 99.6. In the data set on Enterovirus [20], this compound yielded an Inhibition of 100%. In addition, the MIC50 turned out to be 0.26 µM (≈ 0.0804 µg/mL) in the data set with Enterovirus [4], 0.52 µM (≈ 0.161 µg/mL) in the data set on Coxsackievirus [5] and 0.26 µM (≈ 0.0804 µg/mL) against Enterovirus [6]. The Toxicity in the data set on HeLa was above 324 µM.
Take `CC(=O)Nc1ccc(Oc2ccc(Cl)c(Cl)c2)c(C#N)c1`: the Relative activity is on record as 3.5 in the data set with Enterovirus [1], 1.7 in the data set on Coxsackievirus [2] and 3.5 in the data set with Enterovirus [3]. Besides, the MIC50 came out at 3.7 µM (≈ 1.19 µg/mL) in the data set with Enterovirus [4], 15.6 µM (≈ 5.01 µg/mL) against Coxsackievirus [5] and 3.7 µM (≈ 1.19 µg/mL) in the data set on Enterovirus [6]. This compound also came in with a Toxicity in the data set with HeLa of 62 µM.
`Cc1ccc(Oc2ccc(C#N)cn2)cc1`: the Relative activity was 0.43 in the data set on Enterovirus [1], 0.43 in the data set on Coxsackievirus [2] and 1.7 with Enterovirus [3]. The MIC50 worked out at 60 µM (≈ 12.6 µg/mL) in the data set with Enterovirus [4], 60 µM (≈ 12.6 µg/mL) in the data set with Coxsackievirus [5] and 30 µM (≈ 6.31 µg/mL) against Enterovirus [6]. Besides, the Toxicity with HeLa came out at 476 µM.
Regarding `N#Cc1cc([N+](=O)[O-])ccc1Oc1ccc(C(F)(F)F)cc1`, the values for the Relative activity in the data set with Enterovirus [1], with Coxsackievirus [2] and in the data set with Enterovirus [3] were 1.3, 13 and 13, respectively. The MIC50 against Enterovirus [4] was determined as 10 µM (≈ 3.08 µg/mL); against Coxsackievirus [5] it was 2 µM (≈ 0.616 µg/mL); against Enterovirus [6], 1 µM (≈ 0.308 µg/mL). In addition, the Toxicity with HeLa worked out at 162 µM.
